According to the RNAGym collection of RNA variant scans (doi:10.1126/science.aae0568):
This sample holds only a part of the variants without activity.

B1: tRNA (parent)
chain: GUUCCGUUGGCGUAAUGGUAACGCGUCUCCCUCCUAAGGAGAAGACUGCGGGUUCGAGUCCCGUACGGAACG

Variants of: B1
Test: yeast fitness relative to wild type (ratio to wild type); higher = fitter; tRNA-Arg(CCU), competitive growth, 37 C, YPD
Procedure, shortened: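 Amplicons of the tRNA-Arg(CCU) gene were sequenced, 100-nucleotide paired-end, from the start population and from each end population of a pooled yeast competition. The competition, in six parallel replicates, lasted 24 hours in YPD at 37°C. Fitness relative to wild type was calculated from changes in genotype frequencies. Genotypes had to have ≥ 100 starting reads, and estimates < 0.5 were set to 0.5.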

Going from C5G C61G A69C to C5G G23C C33U A43C, the yeast fitness falls from 0.574 to at most 0.5.

Compared with C5G C55U C61A A65U, C5G C46U C49U is higher in yeast fitness: 0.669 for the first, 0.944 for the second.

Going from C5G U7C U26G C60G to C5G C33A A57G, the yeast fitness rises from at most 0.5 to 0.59.

C5G U7A A15C U28A and C5G C29G C34U cannot be ordered by yeast fitness: at most 0.5 for the first, at most 0.5 for the second.

First: C5G G10A A20U C24U C34U A43U A69C
Second: C5G G9A C11U A21U C22U A57C C60G
The yeast fitness of the first is higher: 0.667 for the first, 0.535 for the second.

First: C5G G17C A43U
Second: C5G C46G C49U
The yeast fitness of the first is lower: 0.516 for the first, 0.646 for the second.

Going from C5G G52A G56C to C5G G41C U47A, the yeast fitness rises from at most 0.5 to 0.526.

Going from C5G G41C U47G to C5G U7C, the yeast fitness rises from at most 0.5 to 0.787.

C5G C31G C46A G63C A65U and C5G G9C A57U cannot be ordered by yeast fitness: at most 0.5 for the first, at most 0.5 for the second.

First: C5G C31U G58C C62A
Second: C5G G25A C46U A69U
The yeast fitness of the first is lower: at most 0.5 for the first, 0.576 for the second.

Going from C5G C61G to C5G C61U, the yeast fitness rises from 0.63 to 0.736.

First: C5G C61A
Second: C5G G17C G23C C33G A43C
The yeast fitness of the first is higher: 0.651 for the first, at most 0.5 for the second.

C5G G10A A20U U26C U35C C49A G56A U64A and C5G G38C G68A cannot be ordered by yeast fitness: at most 0.5 for the first, at most 0.5 for the second.

C5G G10C G52A and C5G G18A G25A C61A cannot be ordered by yeast fitness: at most 0.5 for the first, at most 0.5 for the second.

Going from C5G C29U C30A C66U to C5G G17A G18A A57C, the yeast fitness falls from 0.645 to 0.554.

Going from C5G C55U C61A to C5G C30G G67C, the yeast fitness falls from 0.605 to 0.543.

C5G G18A A57G A65C and C5G G25A U28G G38C C62G C66U cannot be ordered by yeast fitness: at most 0.5 for the first, at most 0.5 for the second.

First: C5G G10C A43U C62A
Second: C5G C29G A65G
The yeast fitness of the first is lower: at most 0.5 for the first, 0.565 for the second.

Going from C5G C49U to C5G G17A C22U C46U C66U A70C, the yeast fitness falls from 0.815 to 0.62.

Going from C5G C34G C62G to C5G U7A A20C C31G C34U C62A, the yeast fitness falls from 0.59 to at most 0.5.

Going from C5G G51C C61G to C5G G17C C62U A65C, the yeast fitness falls from 0.607 to 0.52.

C5G C30U C34U A37U G68C and C5G G23A G25C cannot be ordered by yeast fitness: at most 0.5 for the first, at most 0.5 for the second.

Compared with C5G C34U U35C, C5G U7C A45U C55G is lower in yeast fitness: 0.545 for the first, at most 0.5 for the second.

Compared with C5G C34G U47A C62A G63A, C5G G12C G18A C24U C29U A36G is higher in yeast fitness: at most 0.5 for the first, 0.608 for the second.

Compared with C5G G9C G18A G25C A37C A43G, C5G G6C C24U C46A is higher in yeast fitness: at most 0.5 for the first, 0.559 for the second.

First: C5G U7A A20C C60U A69U
Second: C5G G41C
The yeast fitness of the first is lower: 0.546 for the first, 0.736 for the second.

First: C5G G41A
Second: C5G C31A C55U A65C A70U
The yeast fitness of the first is higher: 0.698 for the first, at most 0.5 for the second.

Compared with C5G G12A C46U G48A G52C, C5G G39C A70G is higher in yeast fitness: at most 0.5 for the first, 0.596 for the second.

Compared with C5G C46U G68C, C5G C31U G63A is higher in yeast fitness: 0.596 for the first, 0.683 for the second.

Compared with C5G C61U A70G, C5G G9C C30G C66U is lower in yeast fitness: 0.707 for the first, at most 0.5 for the second.

Compared with C5G G9C A42G U54C, C5G G9C is higher in yeast fitness: 0.641 for the first, 0.696 for the second.

First: C5G G48C C49U U54G C66A
Second: C5G C31U U32C U54G C55U C61U
The yeast fitness of the first is higher: 0.682 for the first, at most 0.5 for the second.

Going from C5G G10C G67A to C5G G12C, the yeast fitness rises from at most 0.5 to 0.816.

Going from C5G G58C to C5G C60A A69C, the yeast fitness falls from 0.859 to 0.532.

Going from C5G G48A G68C to C5G C60U C62G, the yeast fitness falls from 0.653 to 0.634.

Going from C5G G44C C62U C66U A69C to C5G G12C A20U C24G C33A C46A C55A, the yeast fitness falls from 0.515 to at most 0.5.

C5G G17C A42U G52A G67U and C5G U7C A14U C24U C46G C62U C66U cannot be ordered by yeast fitness: at most 0.5 for the first, at most 0.5 for the second.

Going from C5G G17C A20C A21U C27U C33G to C5G G9C A21G, the yeast fitness rises from at most 0.5 to 0.531.

First: C5G U7C U54A G63A
Second: C5G C33G C60G C66G
The yeast fitness of the first is lower: at most 0.5 for the first, 0.584 for the second.

C5G G9C G56C and C5G G6A G48A cannot be ordered by yeast fitness: at most 0.5 for the first, at most 0.5 for the second.

First: C5G U7C C49U
Second: C5G G48A G56C A65G
The yeast fitness of the first is higher: 0.524 for the first, at most 0.5 for the second.

C5G G17C G25A G51A and C5G G51U C55G A65C cannot be ordered by yeast fitness: at most 0.5 for the first, at most 0.5 for the second.

Compared with C5G C49U U59G, C5G C30G G56A G58C C61G is lower in yeast fitness: 0.579 for the first, at most 0.5 for the second.

Compared with C5G G9A C27G C61U, C5G G48C is higher in yeast fitness: at most 0.5 for the first, 0.758 for the second.

C5G G23A U54A and C5G G50C G51C G56A cannot be ordered by yeast fitness: at most 0.5 for the first, at most 0.5 for the second.

First: C5G G10C C29A U32A C46G A57C
Second: C5G G23C G48A G67A
The yeast fitness of the first is lower: at most 0.5 for the first, 0.567 for the second.

C5G G17A A20C C49G G51A and C5G G18A C27G C30U C31G cannot be ordered by yeast fitness: at most 0.5 for the first, at most 0.5 for the second.

Compared with C5G C30A A36G C61A, C5G G10A C11G U16G C33G U47A C60A is lower in yeast fitness: 0.592 for the first, at most 0.5 for the second.

C5G C34G G38C G68C and C5G G18C C61U A65C cannot be ordered by yeast fitness: at most 0.5 for the first, at most 0.5 for the second.

C5G G18A G48C G67A and C5G G38C U47G C62U cannot be ordered by yeast fitness: at most 0.5 for the first, at most 0.5 for the second.

First: C5G C34G C66U
Second: C5G C62U A69C
The yeast fitness of the first is lower: at most 0.5 for the first, 0.708 for the second.

Going from C5G C34U G44C U47G to C5G C61A G67A, the yeast fitness rises from at most 0.5 to 0.529.

Going from C5G G18A A42C A45C to C5G G50A A69U, the yeast fitness rises from at most 0.5 to 0.742.

Compared with C5G G50A A69C, C5G C49U G63C is lower in yeast fitness: 0.571 for the first, at most 0.5 for the second.

First: C5G C29U C33U G39C
Second: C5G G9C A42G C49U U54C
The yeast fitness of the first is higher: 0.724 for the first, 0.533 for the second.

Compared with C5G G10C G52A A69U, C5G G48C G67C is higher in yeast fitness: at most 0.5 for the first, 0.573 for the second.

Compared with C5G G12A C46U, C5G G56C A65U is lower in yeast fitness: 0.572 for the first, at most 0.5 for the second.

Compared with C5G G56C A65C, C5G C30A A36G U64C is lower in yeast fitness: 0.549 for the first, at most 0.5 for the second.

C5G G9C A14C and C5G G17C C49U C61A cannot be ordered by yeast fitness: at most 0.5 for the first, at most 0.5 for the second.

C5G G56A U59G and C5G G17C G38C G52A cannot be ordered by yeast fitness: at most 0.5 for the first, at most 0.5 for the second.

C5G G12A A14G C30G A45G G52A and C5G C31G G52C U54A C62G cannot be ordered by yeast fitness: at most 0.5 for the first, 0.5 for the second.

First: C5G G23A G44C G67U
Second: C5G G10C G68U
The yeast fitness of the first is higher: 0.589 for the first, at most 0.5 for the second.

C5G C30U G44C and C5G C31U A36C G38A G56A A70U cannot be ordered by yeast fitness: at most 0.5 for the first, at most 0.5 for the second.

C5G G10A C11G U16G C33G G58A A65G and C5G G41A A42C G50C A70G cannot be ordered by yeast fitness: at most 0.5 for the first, at most 0.5 for the second.

C5G C34A A37U G44A G51A C55A A57U and C5G U7G A15G cannot be ordered by yeast fitness: at most 0.5 for the first, at most 0.5 for the second.

Compared with C5G G9U A21C U54A A57G, C5G U7C A14C G51C is higher in yeast fitness: at most 0.5 for the first, 0.697 for the second.

First: C5G C30U U32A C61G
Second: C5G G41C G67C
The yeast fitness of the first is lower: at most 0.5 for the first, 0.631 for the second.

First: C5G G9A A65C
Second: C5G C46U C66A
The yeast fitness of the first is higher: 0.596 for the first, 0.524 for the second.

Compared with C5G G25C A37G, C5G U7A C22U C30A C49G C62G is lower in yeast fitness: 0.504 for the first, at most 0.5 for the second.

C5G G51U G67C and C5G C33A G41C A65C cannot be ordered by yeast fitness: at most 0.5 for the first, at most 0.5 for the second.

C5G C55U A65C A70U and C5G G25A A42C G68U cannot be ordered by yeast fitness: at most 0.5 for the first, at most 0.5 for the second.

First: C5G G25C G44A A69C
Second: C5G G44C G67U
The yeast fitness of the first is lower: at most 0.5 for the first, 1.02 for the second.

Compared with C5G G68A, C5G G68C is higher in yeast fitness: 0.716 for the first, 0.826 for the second.

Compared with C5G G39A A43U, C5G G18C C31A G38U is lower in yeast fitness: 0.575 for the first, at most 0.5 for the second.

C5G G38A A43U G56A and C5G G10C U19G A45C G51A cannot be ordered by yeast fitness: at most 0.5 for the first, at most 0.5 for the second.

First: C5G C61U A65U
Second: C5G U7C U8A
The yeast fitness of the first is lower: 0.557 for the first, 0.56 for the second.

C5G G6A G23A and C5G U7C C30U G50C cannot be ordered by yeast fitness: at most 0.5 for the first, at most 0.5 for the second.

Going from C5G C31U C60U A69G to C5G C66U, the yeast fitness rises from at most 0.5 to 0.74.

First: C5G C31U C49G C66U
Second: C5G G23A A45U G52C
The yeast fitness of the first is lower: at most 0.5 for the first, 0.626 for the second.

C5G G23C C31U A37C and C5G U7C C11G C31G cannot be ordered by yeast fitness: at most 0.5 for the first, at most 0.5 for the second.

C5G C49G G50A A57C and C5G G6C U54C G56C G58A cannot be ordered by yeast fitness: at most 0.5 for the first, at most 0.5 for the second.

First: C5G C34U A70U
Second: C5G G25C U47C
The yeast fitness of the first is lower: at most 0.5 for the first, 0.545 for the second.

Going from C5G C30G C66U to C5G G25C G56A, the yeast fitness rises from at most 0.5 to 0.62.

Work on C5G C29G C33A yielded a yeast fitness of at most 0.5.
